Results: ChEMBL document CHEMBL1144660, “Docking and hydropathic scoring of polysubstituted pyrrole compounds with antitubulin activity” (Bioorg Med Chem, 2008)

Tests used:
MDA-MB-435 = test: Antiproliferative activity against human MDA-MB-435 cells after 48 hrs by SRB assay; assay type: functional, cell-based; conditions: MDA-MB-435, 48 h
[1] = Inhibition of tubulin polymerization in rat A10 cells after 18 hrs by indirect immunofluorescence technique; assay type: cell-based
How it was run: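 A-10 cells were exposed to a range of concentrations for 18 hr, fixed, and stained with a β-tubulin antibody for microtubules and with DAPI for DNA. Percent microtubule loss was scored visually at each concentration, averaged over 3 independent experiments, and plotted against concentration to calculate EC50.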

IC50 (MDA-MB-435; read-out: IC50)	IC50 (MDA-MB-435; read-out: Log IC50 (converted))	EC50 [1]	SMILES
10 µM	10 µM	> 50 µM	CCOC(=O)c1[nH]c(Br)c(-c2ccccc2)c1Br
1.4 µM	1.41 µM	7.5 µM	CCOC(=O)c1[nH]c(Br)c(-c2ccc3ccccc3c2)c1Br
0.919 µM	0.912 µM	> 50 µM	CCOC(=O)c1[nH]c(Br)c(-c2ccc(Cl)cc2)c1Br
0.312 µM	0.309 µM	> 50 µM	CCOC(=O)c1[nH]c(Br)c(-c2ccc(Br)cc2)c1Br
0.278 µM	0.282 µM	2.4 µM	CCOC(=O)c1[nH]c(Br)c(-c2cccc(OC)c2)c1Br
1.1 µM	1.12 µM	7.1 µM	CCOC(=O)c1[nH]c(Br)c(-c2cc(OC)c(OC)cc2Br)c1Br
13 µM	12.9 µM	> 50 µM	CCOC(=O)c1[nH]c(Br)c(-c2cc(OC)c(OC)c(OC)c2)c1Br
2.2 µM	2 µM	> 50 µM	CCOC(=O)c1[nH]c(Br)c(-c2ccc(C)cc2)c1Br
	0.0182 µM		CCOC(=O)c1[nH]c(Br)c(-c2ccc(OC)c(OC)c2)c1Br
0.361 µM	0.363 µM	5.1 µM	CCOC(=O)c1[nH]c(Br)c(-c2ccc(OC)cc2)c1Br

Second part, the compound before the results:

SMILES	IC50 (MDA-MB-435; read-out: IC50)	IC50 (MDA-MB-435; read-out: Log IC50 (converted))	EC50 [1]
COc1ccc(C(=O)c2[nH]c(C(=O)c3ccc(OC)cc3)c(-c3ccc(OC)cc3)c2-c2ccc(OC)cc2)cc1	> 20 µM	200 µM	> 50 µM
CCOC(=O)c1[nH]cc(-c2ccc(OC)cc2)c1-c1ccc(OC)cc1	> 10 µM	100 µM	> 50 µM
CCOC(=O)c1[nH]c(C(=O)c2ccc(OC)cc2)c(-c2ccc(OC)cc2)c1Br	1.9 µM	1.91 µM	> 50 µM
COc1cc2c(c(OC)c1OC)-c1ccc(OC)c(=O)cc1C(NC(=O)CS)CC2 (centres undefined)	2 µM	2 µM	
CCOC(=O)c1cc(-c2ccc(OC)cc2)c(C(=O)c2ccc(OC)cc2)[nH]1	2.6 µM	2.63 µM	> 50 µM
CCOC(=O)c1cc(-c2ccc(OC)cc2)c(Cl)[nH]1	5 µM	5.01 µM	> 50 µM
CCOC(=O)c1[nH]c(C(=O)c2ccc(OC)cc2)c(-c2ccc(OC)cc2)c1-c1ccc(OC)cc1	4.2 µM	4.27 µM	> 50 µM
COC(=O)c1c(-c2ccc(OC)c(OC)c2)c(-c2ccc(OC)c(OC)c2)cn1CCc1ccc(OC)c(OC)c1	10 µM	10 µM	> 50 µM
CCOC(=O)c1c[nH]c(C(=O)c2ccc(OC)cc2)c1-c1ccc(OC)cc1	10 µM	10 µM	> 50 µM
